Screening data (PubChem BioAssay)
The list is not random: actives were taken first. Their share in the collection is about 1.8%.
HTRA1 inhibitor: HTRA1 (human) protease inhibition. Q92743. recombinant HTRA1, FP-rhodamine activity-based probe, fluorescence polarization. inhibition, % at 5.96 µM. 340,000 compounds, 0.5% hits; in the data active = inhibition above about 36%
SIAE inh: blocks human sialic acid acetylesterase | SIAE FP-Rh probe binding, fluorescence polarization | inhibition, % at 9.66 µM | 370,000 compounds, 0.69% hits;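 active = inhibition above a cutoff: mean of compounds within the control limits plus 3 SD of those, cut at about 17% in these data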
mABHD4 FP: inhibitors of mouse ABHD4; Q8VD66; 370,000 compounds, 0.54% hits; purified mABHD4, FP-Rh probe fluorescence polarization; inhibition, % at 8.92 µM; AID 720543;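 active = inhibition exceeding the mean over every tested compound plus 3 SD, cut at about 30% in these data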
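Assay system: mABHD4 protein; medium: HEPES pH 7.0, NaCl, Pluronic buffer; dosing: 8.92 µM, single dose; schedule: 45 min + 60 min at 25 °C; signal: FP readout, ex 525 nm / em 598 nm; read-out: normalized percent inhibition of probe labeling; repeats: single replicate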
Tn7 DDE FP: inhibitors of Tn7 peptide binding to human fibrin DD(E) | AID 720508 | 370,000 compounds, 0.13% hits | P02675 | FP displacement of FITC-Tn7 peptide from fibrin DD(E); 0% = median of compound wells per plate | inhibition, % at 8.3 µM;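 active = inhibition above the mean of compounds falling within the control limits plus 3 SD of them, cut at about 14% in these data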
Target sequence (P02675 whole entry, looked up): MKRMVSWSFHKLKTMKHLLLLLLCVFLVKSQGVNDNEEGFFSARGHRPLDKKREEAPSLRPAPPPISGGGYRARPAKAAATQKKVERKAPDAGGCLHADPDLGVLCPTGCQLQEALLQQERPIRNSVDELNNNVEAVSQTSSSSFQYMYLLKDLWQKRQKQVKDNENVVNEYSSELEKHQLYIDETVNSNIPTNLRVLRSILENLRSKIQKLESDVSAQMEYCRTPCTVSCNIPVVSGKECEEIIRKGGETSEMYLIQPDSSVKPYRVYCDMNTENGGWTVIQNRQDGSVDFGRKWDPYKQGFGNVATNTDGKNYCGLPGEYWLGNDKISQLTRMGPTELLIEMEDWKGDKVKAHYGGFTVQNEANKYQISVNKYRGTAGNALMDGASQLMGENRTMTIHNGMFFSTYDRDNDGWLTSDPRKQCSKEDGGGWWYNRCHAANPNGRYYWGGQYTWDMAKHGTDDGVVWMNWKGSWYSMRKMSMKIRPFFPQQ
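Also added: labelled Tn7 tracer, 0.1 µM; Assay system: human fibrin DD(E) protein; Amount: 2 µM fibrin DD(E); Schedule: 10 min compound pre-incubation, 3 h probe incubation at room temperature; Repeats: one replicate per compound; Read-out basis: percent inhibition; Measured by: fluorescence polarization of the labelled Tn7 tracer.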
DDE Tn6 FP inh: disrupts Tn6 cyclic peptide binding to fibrin D-Dimer-E complex | P02675 | 370,000 compounds, 0.21% hits | Fibrin DD(E) TRITC-Tn6 fluorescence polarization displacement | AID 720509 | inhibition, % at 8.3 µM;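 active = inhibition above a per-campaign cutoff: mean of compounds within control limits plus 3 SD, cut at about 15% in these data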
TCR CD3 inh: blocks the human TCR-CD3 interaction. TAMRA-labeled TCR probe fluorescence, biochemical. 360,000 compounds, 0.37% hits. inhibition, % at 9.4 µM. AID 651800;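 also: recombinant mutant TCR 2C K166C tagged with TAMRA read by polarization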
HTRA1 inh conf: HTRA1 (human) inhibition, confirmation; inhibition, % at 5.96 µM; 1,600 compounds, 66% hits; shares compounds with HTRA1 inhibitor; recombinant HTRA1, FP-rhodamine activity-based probe, fluorescence polarization;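 active = mean inhibition over three repeats above a set limit taken from the earlier primary screen, cut at about 37% in these data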;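 also: inhibitors block probe binding so polarization drops and inhibition rises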
BSA probe FL: interferes with TAMRA-BSA probe, flagging TCR-CD3 hits | AID 652035 | TAMRA-labeled BSA probe fluorescence counterscreen | inhibition, % at 9.4 µM | 1,200 compounds, 10% hits | shares compounds with TCR CD3 inh; in the data active = inhibition above about 23%
TCR-CD3 inh conf: TCR-CD3 interaction inhibition, confirmation | shares compounds with TCR CD3 inh | TAMRA-labeled TCR probe fluorescence binding assay | inhibition, % at 9.4 µM | 1,200 compounds, 48% hits
Tn6 DDE ctr: DD(E)-Tn6 binding inhibition, counter-screen; shares compounds with DDE Tn6 FP inh; Fibrin DD(E), TRITC-Tn6 fluorescence polarization displacement; 0% = median of compound wells, not DMSO; inhibition, % at 8.3 µM; 680 compounds, 2% hits; AID 720621;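 active = inhibition above the mean of test compounds lying between the control limits plus 3 SD of those, cut at about 14% in these data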
DDE Tn6 confirm: DD(E)-Tn6 binding inhibition, FP confirmation; shares compounds with DDE Tn6 FP inh; inhibition, % at 8.3 µM; FP displacement of TRITC-Tn6 peptide from DD(E); 0% = per-plate median of test wells; 680 compounds, 10% hits; AID 720631;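 active = inhibition above the mean of compounds lying within the control limits plus 3 SD, cut at about 16% in these data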
mABHD4 conf: ABHD4 (mouse) inhibition, FP confirmation; 1,800 compounds, 55% hits; shares compounds with mABHD4 FP; purified mABHD4, FP-Rh probe fluorescence polarization; inhibition, % at 8.92 µM;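 active = mean inhibition across replicates above the hit cutoff set in the primary screen, cut at about 30% in these data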
SIAE inh conf: confirmation of human SIAE inhibitors; shares compounds with SIAE inh; SIAE FP-Rh activity-based probe, fluorescence polarization; inhibition, % at 9.66 µM; 2,300 compounds, 13% hits; AID 1117263;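 active = mean inhibition of the replicates above the hit cutoff set in the primary screen, cut at about 17% in these data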;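 also: inhibitors lower polarization as more probe stays unbound to SIAE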
Of the large screens only hits and unclear results are named; the others gave an inactive call (follow-up assays come after a bar, where shown). Rule as the data show it, unless noted: active = inhibition above about 19%; inactive = the rest.

CCCCNC(=O)c1ccc2nc(-c3ccco3)c(-c3ccco3)nc2c1	HTRA1 inhibitor 53, SIAE inh 27, mABHD4 FP 60, TCR CD3 inh 23 | HTRA1 inh conf 39 | BSA probe FL inactive | TCR-CD3 inh conf inactive | mABHD4 conf 52 | SIAE inh conf inactive
COc1ccc2nc(-c3ccco3)c(-c3ccco3)nc2c1	HTRA1 inhibitor 52, SIAE inh 23, mABHD4 FP 57, TCR CD3 inh 31 | HTRA1 inh conf inactive | BSA probe FL inactive | TCR-CD3 inh conf 31 | mABHD4 conf inactive | SIAE inh conf inactive
CCOC(=O)[C@@]12CN(C(=O)OC(C)(C)C)CC=C1N(Cc1ccc(OC)cc1)C(=O)[C@H]2CC(=O)N1CCSCC1	none (no result: HTRA1 inhibitor, TCR CD3 inh)
O=C(Nc1ccccc1)c1ccc2nc(-c3ccco3)c(-c3ccco3)nc2c1	HTRA1 inhibitor 59, SIAE inh 22, mABHD4 FP 47, TCR CD3 inh 24 | HTRA1 inh conf inactive | mABHD4 conf inactive | SIAE inh conf inactive
COc1ccc(S[C@]2(C(=O)N3CCCC3)CC(=O)N(C(=O)Nc3ccc(C)c(Cl)c3)[C@@H]2c2ccc(OC)cc2)cc1	none (no result: HTRA1 inhibitor, TCR CD3 inh)
COc1ccc(NC(=O)Nc2cc(C)nn2-c2ccccc2)cc1	none (no result: HTRA1 inhibitor, TCR CD3 inh)
Oc1ccc(/C=N/Nc2ccc(Cl)nn2)c(O)c1O	HTRA1 inhibitor 57, SIAE inh 23, mABHD4 FP 40, TCR CD3 inh 56 | HTRA1 inh conf 41 | BSA probe FL inactive | TCR-CD3 inh conf 55 | mABHD4 conf 81 | SIAE inh conf inactive
CCN(CCCNc1cc2c(c(N)c1S(=O)(=O)O)C(=O)c1ccccc1C2=O)c1ccccc1	HTRA1 inhibitor 86, SIAE inh 33, mABHD4 FP 102 | HTRA1 inh conf 83 | mABHD4 conf 103 | SIAE inh conf 23
COc1ccccc1N1CCN(Cc2cc(Br)c(O)c3ncccc23)CC1	HTRA1 inhibitor 55, SIAE inh 29 | HTRA1 inh conf 82 | SIAE inh conf 22
C[C@@H]1COc2cc(Br)ccc2S(=O)(=O)N1Cc1cn(Cc2ccc(Cl)cc2)nn1	none (no result: HTRA1 inhibitor, TCR CD3 inh)
Cc1ccc(N=Cc2cccc(O)c2O)c(C)c1	HTRA1 inhibitor 84, SIAE inh 20, mABHD4 FP 49 | HTRA1 inh conf 43 | mABHD4 conf 30 | SIAE inh conf inactive
COc1ccc(NC(=O)/C(C#N)=C/c2cccnc2)c(OC)c1	none
CCCN(C(=O)c1cc(-c2ccco2)nc2ccccc12)c1c(N)n(Cc2ccccc2)c(=O)[nH]c1=O	none
O=C1[C@@H](C2CCCCC2)[C@@H]2c3ccccc3C=NN2[C@@H]2c3ccccc3C=NN12	none (no result: HTRA1 inhibitor, TCR CD3 inh)
O=C(OCC#CCSc1nnc(-c2cccc3ccccc23)o1)c1ccc(SC(F)(F)F)cc1	none (no result: HTRA1 inhibitor, TCR CD3 inh)
N#CC(C#N)=C1C=C2C=C(N3CCCCCC3)CCC2CC1 (configuration not stated)	HTRA1 inhibitor 52, SIAE inh 28, DDE Tn6 FP inh 18, TCR CD3 inh 29 | HTRA1 inh conf inactive | BSA probe FL inactive | TCR-CD3 inh conf inactive | Tn6 DDE ctr 53 | DDE Tn6 confirm inactive | SIAE inh conf 22
